# In ChEMBL document CHEMBL3784930, “Design, synthesis and biological evaluation of N,N-3-phenyl-3-benzylaminopropanamide derivatives as novel cholesteryl ester transfer protein inhibitor” (Bioorg Med Chem, 2016):
# Columns and labels:
# [1] = biological target: T1, Cholesteryl ester transfer protein (Homo sapiens, UniProt P11597); assay: Inhibition of full-length human recombinant CETP expressed in CHO cells by BODIPY-CE fluorescence assay; type: cell-based
# T1 sequence (P11597 whole entry): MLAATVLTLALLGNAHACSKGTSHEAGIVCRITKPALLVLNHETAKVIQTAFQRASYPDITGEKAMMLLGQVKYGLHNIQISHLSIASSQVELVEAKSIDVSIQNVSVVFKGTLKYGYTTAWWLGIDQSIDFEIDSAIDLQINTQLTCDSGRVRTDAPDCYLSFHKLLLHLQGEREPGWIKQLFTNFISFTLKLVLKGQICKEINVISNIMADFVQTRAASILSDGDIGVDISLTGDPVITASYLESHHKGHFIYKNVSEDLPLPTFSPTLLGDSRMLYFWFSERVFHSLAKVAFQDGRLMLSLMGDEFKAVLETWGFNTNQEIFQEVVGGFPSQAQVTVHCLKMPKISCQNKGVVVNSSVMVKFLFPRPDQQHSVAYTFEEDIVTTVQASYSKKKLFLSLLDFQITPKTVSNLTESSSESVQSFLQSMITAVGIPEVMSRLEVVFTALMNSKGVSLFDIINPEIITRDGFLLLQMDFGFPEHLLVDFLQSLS
# Syrian golden hamster [2] = assay: Antidyslipidemic activity in high cholesterol/lipid diet fed golden syrian hamster assessed as increase in HDL-cholesterol levels at 30 mg/kg/day, po administered for 2 weeks relative to control; type: functional, Mesocricetus auratus
# Summary of the method: (§1)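 Male Golden Syrian hamsters (8 weeks old, 120-130 g) were randomized by weight into control and treated groups (n = 6). Dyslipidemia was induced with a high cholesterol and lipid diet for 5 weeks. Dosing was oral at 30 mg/kg/day for two weeks in ethanol/cremophor/saline 5:5:90. Blood was drawn from the orbit, and serum lipid levels were compared with controls.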
# Syrian golden hamster [3] = assay: Antidyslipidemic activity in high cholesterol/lipid diet fed golden syrian hamster assessed as reduction in LDL-cholesterol levels at 30 mg/kg/day, po administered for 2 weeks relative to control; type: functional, Mesocricetus auratus; set-up: scale not given: the % may be the effect or the level left; summary of the method: as §1
# [4] = biological target: Cholesteryl ester transfer protein (Homo sapiens) (UniProt P11597); assay: Inhibition of recombinant CETP by BODIPY-CE fluorescence assay
# Homo sapiens [5] = organism: Homo sapiens; assay: Increase in HDL-cholestrol levels in mild dyslipidemia patient at 10 mg; type: functional
# Homo sapiens [6] = organism: Homo sapiens; assay: Reduction in LDL-cholestrol levels in mild dyslipidemia patient at 5 to 10 mg; type: functional; set-up: scale not given: the % may be the effect or the level left
# Homo sapiens [7] = assay: In vivo inhibition of CETP in human whole plasma at 120 mg for 14 days; type: functional, organism-based; conditions: 336 h
Structure (SMILES),IC50 [1] [µM],further results
CCOC(=O)c1ccc(N2CCN(C(=O)CCN(Cc3ccc(F)cc3)c3cccc(Oc4ccccc4)c3)CC2)cc1,–,Activity (Syrian golden hamster [2]): 21.7%; Activity (Syrian golden hamster [3]): 24.6%
Cc1cc(N(CCC(=O)N2CCN(c3ccccc3)CC2)Cc2ccc(F)cc2)ccc1Br,13.9,–
O=C(CCN(Cc1ccc(F)cc1)c1ccc(Cl)c(Cl)c1)NC1CC1,> 50,–
COc1ccc(C(CC(=O)c2ccccc2)Nc2ccc(Cl)cc2)cc1OC (configuration not stated),–,IC50 [4]: 8.06 µM
CCc1cc(N(CCC(=O)N2CCN(c3ccccc3)CC2)Cc2ccc(F)cc2)ccc1Cl,19.5,–
O=C(CCN(Cc1ccc(F)cc1)c1ccc(Cl)c(Cl)c1)NC1CCCCC1,10.7,–
CC(C)(C)NC(=O)CCN(Cc1ccc(F)cc1)c1ccc(Cl)c(Cl)c1,29.6,–
O=C(CCN(Cc1ccc(F)cc1)c1ccc(Cl)c(Cl)c1)N1CCN(c2ncccn2)CC1,11.8,–
CCCCN(CC1CC1)C(=O)CCN(Cc1ccc(F)cc1)c1ccc(Cl)c(Cl)c1,> 50,–
O=C(CCN(Cc1ccc(F)cc1)c1cccc(-c2ccccc2)c1)N1CCN(c2ccccc2)CC1,11.3,–
O=C(CCN(Cc1ccc(F)cc1)c1ccc(Cl)c(Cl)c1)N1CCOCC1,14.2,–
O=C(CCN(Cc1ccc(F)cc1)c1ccc(Cl)c(C(F)(F)F)c1)N1CCN(c2ccccc2)CC1,37.8,–
CCOC(=O)N1c2ccc(C(F)(F)F)cc2[C@@H](N(Cc2cc(C(F)(F)F)cc(C(F)(F)F)c2)c2ncc(OCCCC(=O)O)cn2)C[C@H]1CC [OBICETRAPIB],–,Activity (Homo sapiens [5]): 179.1%; Activity (Homo sapiens [6]): 45.3%
CCOC(=O)N1c2ccc(C(F)(F)F)cc2[C@@H](N(Cc2cc(C(F)(F)F)cc(C(F)(F)F)c2)C(=O)OC)C[C@H]1CC [TORCETRAPIB],–,IC50 (Homo sapiens [7]): 0.05 µM

# The next lines start with results.
IC50 [1] [µM],Structure (SMILES),further results
3.5,COc1ccc(N2CCN(C(=O)CCN(Cc3ccc(F)cc3)c3ccc(Cl)c(Cl)c3)CC2)cc1,–
2.8,CCOC(=O)c1ccc(N2CCN(C(=O)CCN(Cc3ccc(F)cc3)c3ccc(Cl)c(Cl)c3)CC2)cc1,–
7.3,COc1ccc(N2CCN(C(=O)CCN(Cc3ccc(F)cc3)c3cccc(-c4ccccc4)c3)CC2)cc1,–
5.2,O=C(CCN(Cc1ccc(F)cc1)c1ccc(Cl)c(Cl)c1)N1CCN(c2ccccc2)CC1,–
2.8,COc1ccc(N2CCN(C(=O)CCN(Cc3ccc(F)cc3)c3cccc(Oc4ccccc4)c3)CC2)cc1,–
3.1,CCOC(=O)c1ccc(N2CCN(C(=O)CCN(Cc3ccc(F)cc3)c3cccc(-c4ccccc4)c3)CC2)cc1,–
